In the array DNA melting data of Ke et al. (doi:10.1101/2024.01.08.574731) one finds Tm and folding enthalpy data, which are given here for 37 sequences.

A short description of data set [1]: melting temperature; fluorescence melt of hairpins on a sequencing array, two-state fit, raised by 9.35 °C to match UV melts. To be noted: sodium 0.088 M. In a few lines:
(§1)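 With Cy3 and quencher oligos annealed, library hairpins on a sequenced MiSeq flow cell were imaged for Cy3 fluorescence in 50 mM Na-HEPES pH 8.0, 25 mM NaCl, in 2.5 °C steps up to 60 °C. Melting temperature and folding enthalpy were derived from bootstrapped two-state fits of signals normalised to pre-quench Cy3 and to control constructs. Four replicates were combined by inverse variance, with fitted temperatures raised by 9.35 °C to match UV melts.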

Data set [2] can be described thus: folding enthalpy; higher = less favourable; fluorescence melt of hairpins on a sequencing array, two-state fit. To be noted: sodium 0.088 M. In a few lines:
as §1

Turning to GCTAGTGCGAAAGCAAGC (((..(((....)))))), the Tm in data set [1] came to 39 °C. Also, the folding enthalpy in data set [2] is -12.3 kcal/mol.

Turning to GACGCAGGAAACTACGTC ((((.((....)).)))), the Tm in data set [1] amounted to 43.5 °C. For the same sequence, the folding enthalpy in data set [2] is -26.6 kcal/mol.

Regarding GATCCGAGGGCGGATC ((((((....)))))), the Tm in data set [1] was 55.3 °C. For the same sequence, the folding enthalpy in data set [2] was -31.5 kcal/mol.

Regarding GGGACCGAAAGGTGCCCC ((((((....)))..))), in data set [1], the Tm was found to be 57.6 °C. The folding enthalpy in data set [2] is -13.5 kcal/mol.

Turning to GCATGCGGAAACGCACAC (..((((....))))..), the Tm in data set [1] was 27.7 °C. The folding enthalpy in data set [2] is -9.47 kcal/mol.

Turning to GCGTCGTTACGC ((((....)))), in data set [1], the Tm was found to be 52.6 °C. The folding enthalpy in data set [2] is -21.8 kcal/mol.

Turning to GGTGTCGAAAGACCGACC ((((((....)))..))), the Tm in data set [1] is 39.1 °C. In data set [2], the folding enthalpy was -14.9 kcal/mol.

Turning to GATCTATTTATAGATC ((((((....)))))), the Tm in data set [1] was found to be 51.8 °C. Further, the folding enthalpy in data set [2] is -48.6 kcal/mol.

Turning to GTCCGTCCGAAAGGAGAC (((..(((....)))))), in data set [1], the Tm was 29.1 °C. In data set [2], the folding enthalpy was -11.8 kcal/mol.

For the sequence GATCCAGACTGGATC ((((((...)))))), the Tm in data set [1] worked out at 52 °C. For the same sequence, the folding enthalpy in data set [2] was -36.9 kcal/mol.

In the case of GTCTGTCGAAAGACGAC (((.(((....)))))), the Tm in data set [1] is 51.5 °C. For the same sequence, the folding enthalpy in data set [2] is -28.6 kcal/mol.

As to GCCATGCGAAAGCTTAGC ((.(.((....)).).)), the Tm in data set [1] was found to be 28 °C. The folding enthalpy in data set [2] is -13.1 kcal/mol.

On to GGCGGTCGAAAGACAGCC (((.(((....))).))), for which the Tm in data set [1] was found to be 67.7 °C. Further, the folding enthalpy in data set [2] is -35 kcal/mol.

Take GATAGGGGAAACCTTATC ((((.((....)).)))): the Tm in data set [1] amounted to 33.6 °C. The folding enthalpy in data set [2] is -25.5 kcal/mol.

Consider GAATGGCCGAAAGGCTTC (((..(((....)))))), for which the Tm in data set [1] was found to be 27.6 °C. Further, the folding enthalpy in data set [2] was -6.89 kcal/mol.

For the sequence GATCCGTCCGCGGATC ((((((....)))))), the Tm in data set [1] amounted to 61 °C. Also, in data set [2], the folding enthalpy was -36.7 kcal/mol.

For the sequence GCACATACGAAAGTATGC (((..(((....)))))), the Tm in data set [1] was determined as 35.4 °C. Further, the folding enthalpy in data set [2] is -9.91 kcal/mol.

CGTGATCGGAAACGAACG (((..(((....)))))): the Tm in data set [1] turned out to be 28.6 °C. For the same sequence, in data set [2], the folding enthalpy is -8.71 kcal/mol.

Regarding GATCGAATTTTCGATC ((((((....)))))), the Tm in data set [1] turned out to be 55.1 °C. The folding enthalpy in data set [2] is -36.1 kcal/mol.

As to GAGATCGGAAACGATCCC (.(((((....))))).), the Tm in data set [1] was 42.9 °C. Further, the folding enthalpy in data set [2] is -12.9 kcal/mol.

GATCGGCACTCCGATC ((((((....)))))): the Tm in data set [1] was determined as 57.1 °C. For the same sequence, the folding enthalpy in data set [2] is -40.5 kcal/mol.

On to GGTTCGGCGAAAGCCACC (((..(((....)))))), for which the Tm in data set [1] was found to be 28.7 °C. Besides, the folding enthalpy in data set [2] was -9.35 kcal/mol.

Take GCTTGGCGAAAGCCCGGC ((..(((....)))..)): in data set [1], the Tm was 45.4 °C. The folding enthalpy in data set [2] was -14.4 kcal/mol.

As for GTGGGCGAAAGCCACAC ((((((....))).))), the Tm in data set [1] stood at 59.9 °C. In addition, the folding enthalpy in data set [2] was -14.4 kcal/mol.

Take GGTCTAGGAAACTGGACC ((((.((....)).)))): the Tm in data set [1] was found to be 51 °C. Moreover, the folding enthalpy in data set [2] was -41.6 kcal/mol.

GATCACCCGAAAGGGATC (((..(((....)))))): in data set [1], the Tm was 35.5 °C. Besides, in data set [2], the folding enthalpy was -14 kcal/mol.

For GTCAGCCGAAAGGCGGAC (((.(((....))).))), the Tm in data set [1] came to 68 °C. In addition, the folding enthalpy in data set [2] was -33.1 kcal/mol.

Turning to GTTATCGGAAACGATGAC ((.((((....)))).)), in data set [1], the Tm was 47.1 °C. In addition, the folding enthalpy in data set [2] is -25.2 kcal/mol.

In the case of GAACTTGGAAACAGGTTC ((((.((....)).)))), the Tm in data set [1] stood at 41 °C. Further, the folding enthalpy in data set [2] is -32.2 kcal/mol.

Consider GACGACGAAAGTCTAGTC ((((((....)))..))), for which the Tm in data set [1] stood at 41.8 °C. Moreover, the folding enthalpy in data set [2] was -23.8 kcal/mol.

Consider GATGGAGGAAACTCCGTC ((.((((....)))).)), for which the Tm in data set [1] was determined as 48.9 °C. Also, in data set [2], the folding enthalpy was -31.9 kcal/mol.

As to GATCGCCGGTGCGATC ((((((....)))))), the Tm in data set [1] was determined as 66 °C. Besides, the folding enthalpy in data set [2] was -35.1 kcal/mol.

For the sequence GATCGTTGTACGATC ((((((...)))))), the Tm in data set [1] was 61.1 °C. Moreover, the folding enthalpy in data set [2] was -38.8 kcal/mol.

In the case of GTTTATGGAAACATAAGC (.(((((....))))).), the Tm in data set [1] came out at 33.7 °C. Also, in data set [2], the folding enthalpy was -20.8 kcal/mol.

Consider GCATGAGGAAACTTATGC ((((.((....)).)))), for which the Tm in data set [1] worked out at 44.2 °C. The folding enthalpy in data set [2] was -34.7 kcal/mol.

As for GCCAATGGAAACGTTGGC (((((.(....).))))), the Tm in data set [1] was 53.7 °C. For the same sequence, the folding enthalpy in data set [2] was -49.3 kcal/mol.

Turning to GGCGCTGGAAACGGTGCC (((.(.(....).).))), the Tm in data set [1] is 52.7 °C. For the same sequence, in data set [2], the folding enthalpy is -31.2 kcal/mol.
